Data from ChEMBL document CHEMBL1157729, “Structure-activity relationship and mechanism of action studies of manzamine analogues for the control of neuroinflammation and cerebral infections” (J Med Chem, 2010).

What was measured:
Plasmodium berghei [1] = experiment: Antiplasmodial activity in Plasmodium berghei NK65 infected in Swiss Webster mice (Mus musculus) assessed as survivability at 1.1 mg/kg, perorally administered 1 day after infection for 3 days measured after 28 days post infection; assay type: functional; conditions: route oral
Procedure, shortened: (§1)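 Male Swiss Webster mice (18-20 g), at least 5 per group, inoculated i.p. with 2×10^7 P. berghei NK-65-parasitized red cells from a donor mouse. Oral dosing (100 μl, in SSV or 0.01 M HCl dilutions) from day one post-infection on a 3-day schedule (modified Peters test). Giemsa-stained tail-blood smears read from day 5 to day 28. Cure means no parasitemia through day 28.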

Plasmodium berghei [2] = experiment: Antiplasmodial activity against Plasmodium berghei NK65 infected in Swiss Webster mice (Mus musculus) assessed as survivability at 3.3 mg/kg, perorally administered 1 day after infection for 3 days measured after 28 days post infection; assay type: functional; conditions: route oral; procedure, shortened: as §1
[3] = Antineuroinflammatory activity in LPS-stimulated rat neonatal microglia assessed as inhibition of PMA-induced superoxide anion production preincubated 15 mins prior to PMA challenge measured after 70 mins; assay type: functional, cell-based
[4] = Antineuroinflammatory activity in LPS-stimulated rat neonatal microglia assessed as drug level causing 50% PMA-induced LDH release preincubated 15 mins prior to PMA challenge measured after 70 mins; assay type: functional
Procedure, shortened: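 Neonatal rat microglia (2 × 10^5/well) primed with E. coli LPS 0.3 ng/mL for 17 h at 35.9 °C, washed with HBSS, given compound (0.01–10 μM) or DMSO 15 min, then PMA 1 μM; LDH read spectrophotometrically after 70 min; LDH50 relative to Triton X-100 (0.1%) release; duplicates.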

Plasmodium berghei [5] = experiment: Antiplasmodial activity against Plasmodium berghei NK65 infected in Swiss Webster mice (Mus musculus) assessed as average parasitaemia at 3.3 mg/kg, perorally administered 1 day after infection for 3 days measured after 7 days post infection; assay type: functional; conditions: route oral
Procedure, shortened: (§2)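 Male Swiss Webster mice (18-20 g, ≥5/group) inoculated i.p. with 2×10^7 P. berghei NK-65 parasitized RBC; oral dosing (100 μl, SSV or dilute HCl vehicle) once daily for 3 days from day 1; Giemsa-stained tail blood smears days 5–28; inhibition is % decrease versus untreated controls on day 5.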

Plasmodium berghei [6] = experiment: Antiplasmodial activity against Plasmodium berghei NK65 infected in Swiss Webster mice (Mus musculus) assessed as inhibition of parasitaemia at 50 mg/kg, perorally administered 1 day after infection measured after 5 days post infection; assay type: functional; conditions: route oral
Procedure, shortened: (§3)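 Male Swiss Webster mice (18-20 g, ≥5/group) inoculated i.p. with 2×10^7 P. berghei NK-65 parasitized RBC, given a single oral dose (100 μl, SSV or dilute HCl vehicle); parasitemia by Giemsa-stained tail blood smears days 5–28; activity as % decrease versus untreated controls on day 5.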

Plasmodium berghei [7] = experiment: Antiplasmodial activity against Plasmodium berghei NK65 infected in Swiss Webster mice (Mus musculus) assessed as inhibition of parasitaemia at 100 mg/kg, perorally administered 1 day after infection measured after 5 days post infection; assay type: functional; conditions: route oral; procedure, shortened: as §3
Plasmodium berghei [8] = experiment: Antiplasmodial activity against Plasmodium berghei NK65 infected in Swiss Webster mice (Mus musculus) assessed as inhibition of parasitaemia at 200 mg/kg, perorally administered 1 day after infection measured after 5 days post infection; assay type: functional; conditions: Plasmodium berghei, NK65, route oral; procedure, shortened: as §3
Plasmodium berghei [9] = experiment: Antiplasmodial activity against Plasmodium berghei NK65 infected in Swiss Webster mice (Mus musculus) assessed as average parasitaemia at 3.3 mg/kg, perorally administered 1 day after infection for 3 days measured after 14 days post infection; assay type: functional; conditions: route oral; procedure, shortened: as §2
Plasmodium berghei [10] = experiment: Antiplasmodial activity against Plasmodium berghei NK65 infected in Swiss Webster mice (Mus musculus) assessed as average parasitaemia at 10 mg/kg, perorally administered 1 day after infection for 3 days measured after 14 days post infection; assay type: functional; conditions: route oral
Plasmodium berghei [11] = experiment: Antiplasmodial activity against Plasmodium berghei NK65 infected in Swiss Webster mice (Mus musculus) at 3.3 mg/kg, po; assay type: functional; procedure, shortened: as §1
Plasmodium berghei [12] = experiment: Antiplasmodial activity against Plasmodium berghei NK65 infected in Swiss Webster mice (Mus musculus) assessed as average parasitaemia at 100 mg/kg, perorally administered 1 day after infection measured after 5 days post infection; assay type: functional; conditions: route oral; procedure, shortened: as §3
Plasmodium berghei [13] = experiment: Antiplasmodial activity against Plasmodium berghei NK65 infected in Swiss Webster mice (Mus musculus) assessed as average parasitaemia at 200 mg/kg, perorally administered 1 day after infection measured after 5 days post infection; assay type: functional; conditions: Plasmodium berghei, NK65, route oral
Procedure, shortened: (§4)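 Male Swiss Webster mice (18-20 g), at least 5 per group, were inoculated ip with 2×10^7 P. berghei NK-65-parasitized red cells from a donor mouse and given a single oral dose (100 μl). Stock was made in SSV or 0.1 M HCl and diluted in SSV or 0.01 M HCl. Parasitemia was read from Giemsa-stained tail blood smears from day 5 to day 28. Cure meant no parasitemia through day 28.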

Plasmodium berghei [14] = experiment: Antiplasmodial activity against Plasmodium berghei NK65 infected in Swiss Webster mice (Mus musculus) assessed as average parasitaemia at 100 mg/kg, perorally administered 1 day after infection measured after 21 days post infection; assay type: functional; conditions: route oral; procedure, shortened: as §3
Plasmodium berghei [15] = experiment: Antiplasmodial activity against Plasmodium berghei NK65 infected in Swiss Webster mice (Mus musculus) assessed as average parasitaemia at 200 mg/kg, perorally administered 1 day after infection measured after 21 days post infection; assay type: functional; conditions: Plasmodium berghei, NK65, route oral; procedure, shortened: as §4
Plasmodium berghei [16] = experiment: Antiplasmodial activity against Plasmodium berghei NK65 infected in Swiss Webster mice (Mus musculus) assessed as average parasitaemia at 100 mg/kg, perorally administered 1 day after infection measured after 28 days post infection; assay type: functional; conditions: route oral; procedure, shortened: as §3
Plasmodium berghei [17] = experiment: Antiplasmodial activity against Plasmodium berghei NK65 infected in Swiss Webster mice (Mus musculus) assessed as suppression of parasitaemia at 10 mg/kg, intraperitoneally administered 1 day after infection for 3 days measured after 5 days post infection relative to control; assay type: functional; conditions: Plasmodium berghei, NK65, ip, route intraperitoneal
Plasmodium yoelii = experiment: Antiplasmodial activity against Plasmodium yoelii infected in perorally dosed mice (Mus musculus); assay type: functional; conditions: po
Mus musculus [18] = species: Mus musculus; experiment: Toxicity in Plasmodium berghei NK65 infected Swiss Webster mice (Mus musculus) assessed as weight loss until day 5 of post infection; assay type: organism-based; conditions: in vivo
Mus musculus [19] = experiment: Toxicity in Plasmodium berghei NK65 infected Swiss Webster mice (Mus musculus) assessed as weight loss at 200 mg/kg, perorally; assay type: organism-based; parameters: dose 200 mg/kg, route oral; conditions: in vivo, po
Procedure, shortened: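 P. berghei NK-65 infection in male Swiss Webster mice (18-20 g; 2×10^7 parasitized erythrocytes i.p.; ≥5 per group). A single oral dose of 100 μl, diluted in SSV or 0.01 M HCl, then observation for toxicity signs and body weight. Parasitemia read from Giemsa-stained tail smears from day 5 through day 28. Mice free of parasitemia through day 28 counted as cured.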

HeLa [20] = experiment: Cell cycle arrest in human HeLa cells assessed as increase in G0/G1 phase accumulation at 10 uM after 24 hrs by FACS analysis; assay type: functional
HeLa [21] = experiment: Cell cycle arrest in human HeLa cells assessed as increase in G0/G1 phase accumulation at 20 uM after 24 hrs by FACS analysis; assay type: functional
Mus musculus [22] = experiment: Toxicity in Plasmodium berghei NK65 infected Swiss Webster mice (Mus musculus) assessed as weight loss at 10 mg/kg, intraperitoneally administered 1 day after infection measured after 3 days post infection; assay type: organism-based; parameters: dose 10 mg/kg, route intraperitoneal; conditions: in vivo, ip, 72 h
HeLa [23] = experiment: Cell cycle arrest in human HeLa cells assessed as decrease in G2/M phase accumulation at 3 uM after 24 hrs by FACS analysis; assay type: functional; parameters: scale not given: the % may be the effect or the level left

In the case of `O[C@]12C=C(c3nccc4c3[nH]c3ccccc34)[C@@H]3CCN(CCCC/C=C\CC1)C[C@@]31C[C@@H]3/C=C\CCCCN3[C@H]12` [MANZAMINE A], the inhibition in vivo at 1.1 mg/kg (Plasmodium berghei [1]) is reported as 50%, the inhibition in vivo at 3.3 mg/kg (Plasmodium berghei [2]) is reported as 100% and the IC50 [3] is reported as 100 nM. For the same compound, the Activity [4] was over 10 µM, the inhibition in vivo at 3.3 mg/kg (Plasmodium berghei [5]) was 2.8% and the inhibition in vivo at 50 mg/kg (Plasmodium berghei [6]) was 100%. It also gave an inhibition in vivo at 100 mg/kg (Plasmodium berghei [7]) of 100%, an inhibition in vivo at 200 mg/kg (Plasmodium berghei [8]) of 100% and an inhibition in vivo at 3.3 mg/kg (Plasmodium berghei [9]) of 11.9%. The inhibition in vivo at 10 mg/kg (Plasmodium berghei [10]) was 0.9%, the inhibition in vivo at 3.3 mg/kg (Plasmodium berghei [11]) was over 30% and the inhibition in vivo at 100 mg/kg (Plasmodium berghei [12]) was 0%. It also gave an inhibition in vivo at 200 mg/kg (Plasmodium berghei [13]) of 0%, an inhibition in vivo at 100 mg/kg (Plasmodium berghei [14]) of 0% and an inhibition in vivo at 200 mg/kg (Plasmodium berghei [15]) of 0%. It also gave an inhibition in vivo at 100 mg/kg (Plasmodium berghei [16]) of 0%, an inhibition in vivo at 10 mg/kg (Plasmodium berghei [17]) of 100% and an ED50 (Plasmodium yoelii) of 0.57 mg/kg. The ED90 (Plasmodium yoelii) was 1.7 mg/kg, the Activity (Mus musculus [18]) was “Toxic” and the Activity (Mus musculus [19]) was “Toxic”. For the same compound, the Activity (HeLa [20]) was 59.1%, the Activity (HeLa [21]) was 67.2% and the Activity (Mus musculus [22]) was “Toxic”. For the same compound, the Activity (HeLa [23]) was 13%.
